Screening data: PubChem BioAssay, The Scripps Research Institute Molecular Screening Center
SIAE primary – human SIAE inhibition, primary screen. Q9HAT2. SIAE FP-Rh probe binding, fluorescence polarization. inhibition, % at 9.66 µM. hit rate 0.69% among 370,000;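 active means inhibition above a cutoff: mean of compounds within the control limits plus 3 SD of those, cut at about 17% in these data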
ABHD4 inh – inhibits mouse alpha/beta hydrolase domain 4 | Q8VD66 | purified mABHD4, FP-Rh probe fluorescence polarization | inhibition, % at 8.92 µM | hit rate 0.54% among 370,000 | AID 720543;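 active means inhibition exceeding the mean over every tested compound plus 3 SD, cut at about 30% in these data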
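Test system: mABHD4 protein | Buffer or medium: HEPES pH 7.0 buffer, 150 mM NaCl, 0.01% Pluronic F-127 | Probe or stimulus: FP-Rh fluorescent activity-based probe, added after compound pre-incubation | Timing: Pre-incubation 45 min, probe exposure 60 min, at 25 °C | Technique: Fluorescence polarization, excitation 525 nm, emission 598 nm, BODIPY TMR filters | Repeats: Single well per compound (singlicate)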
HTRA1 inhibitor – inhibitors of human serine peptidase HTRA1 | Q92743 | recombinant HTRA1, FP-rhodamine activity-based probe, fluorescence polarization | inhibition, % at 5.96 µM | hit rate 0.5% among 340,000; in the data active means inhibition above about 36%
PAD4 FP inh – inhibitors of human PAD4. recombinant PAD4, RCA probe fluorescence polarization. inhibition, % at 6.36 µM. hit rate 0.41% among 330,000;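 active means percent inhibition above a cutoff equal to the mean of all tested compounds plus 3 SD, cut at about 15% in these data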
Target sequence (Q9UM07 whole entry, looked up): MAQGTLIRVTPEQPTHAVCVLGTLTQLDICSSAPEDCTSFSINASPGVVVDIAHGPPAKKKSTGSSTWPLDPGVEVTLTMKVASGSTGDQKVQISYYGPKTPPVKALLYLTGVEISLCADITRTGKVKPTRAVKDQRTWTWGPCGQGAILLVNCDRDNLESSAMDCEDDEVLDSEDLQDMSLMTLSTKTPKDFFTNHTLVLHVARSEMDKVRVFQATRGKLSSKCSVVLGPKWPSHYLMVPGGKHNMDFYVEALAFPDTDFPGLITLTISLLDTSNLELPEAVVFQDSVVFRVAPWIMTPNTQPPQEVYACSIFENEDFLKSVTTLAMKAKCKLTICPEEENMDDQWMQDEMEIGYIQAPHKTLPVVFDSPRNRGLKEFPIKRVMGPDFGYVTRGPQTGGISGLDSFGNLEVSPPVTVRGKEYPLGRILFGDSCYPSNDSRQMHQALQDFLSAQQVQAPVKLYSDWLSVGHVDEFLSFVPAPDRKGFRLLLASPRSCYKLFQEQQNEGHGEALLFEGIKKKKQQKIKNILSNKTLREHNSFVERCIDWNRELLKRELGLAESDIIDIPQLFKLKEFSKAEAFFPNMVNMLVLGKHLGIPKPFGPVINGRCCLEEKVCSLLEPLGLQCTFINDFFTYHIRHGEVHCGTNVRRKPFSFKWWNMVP
PRMT1 inh – inhibitors of human PRMT1 | inhibition, % at 2.79 µM | AID 652257 | recombinant PRMT1, activity-based probe fluorescence polarization | hit rate 1.3% among 370,000;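 active means inhibition above about 21% made by adding two undisclosed values, limit read from the data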
TCR CD3 inh – blocks the human TCR-CD3 interaction; TAMRA-labeled TCR probe fluorescence, biochemical; inhibition, % at 9.4 µM; hit rate 0.37% among 360,000; AID 651800; in the data active means inhibition above about 19%;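 further: recombinant mutant TCR 2C K166C tagged with TAMRA read by polarization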
ABHD4 confirm – confirmation of mouse ABHD4 inhibitors; shares compounds with ABHD4 inh; purified mABHD4, FP-Rh probe fluorescence polarization; inhibition, % at 8.92 µM; hit rate 55% among 1,800; AID 720658;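 active means mean inhibition across replicates above the hit cutoff set in the primary screen, cut at about 30% in these data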
Each line names hits and unclear results; the compound was inactive in the other large screens (follow-up assays come after a bar, where shown). Most compounds without a hit are left out; they make up all but 2.9% or so of the library.

CC1=C(CCN2CCN(C3CCCC3)C(CCO)C2)C(C)(C)CCC1 (centres undefined)	ABHD4 inh 61 | ABHD4 confirm inactive
C[C@@H]1ON(C)[C@H]2C[C@H]3c4[nH]c5cccc(-c6ccccc6F)c5c4CCN3C(=O)[C@@H]12	none (no result: HTRA1 inhibitor, PAD4 FP inh)
Cc1csc(NC(=O)c2cc(C)nc3ccccc23)n1	none
COc1ccc(CCNC(=O)c2ccccc2NS(=O)(=O)c2cc(C(=O)O)ccc2OC)cc1	ABHD4 inh 33 | ABHD4 confirm inactive
CN1CCN(S(=O)(=O)c2ccc(NC(=O)c3ccccc3Cl)cc2)CC1	none
Nn1c(SCC(=O)NCCC2=CCCCC2)nnc1-c1cccnc1	none (no result: PAD4 FP inh)
COc1ccc(-c2sc3cc4c(cc3c2C#CC2(N)CCCCC2)OCO4)cc1	ABHD4 inh 32 | ABHD4 confirm 30
CC(=O)c1ccc(NC(=O)Nc2ccc([N+](=O)[O-])cc2)cc1	none
COc1ccc(C(=O)NNC(=O)c2ccncc2)cc1[N+](=O)[O-]	none
CC(c1c[nH]c2ccccc12)c1cn(C)c2ccccc12 (centres undefined)	none (no result: HTRA1 inhibitor, PAD4 FP inh, TCR CD3 inh)
O=C(O)C1Nc2ccc(OC(F)(F)F)cc2C2C=CCC12 (centres undefined)	none (no result: SIAE primary, ABHD4 inh, HTRA1 inhibitor, PRMT1 inh, TCR CD3 inh)
O=S(=O)(c1ccc(NC(=S)N/N=C/c2ccc(O)c(O)c2)cc1)N1CCOCC1	ABHD4 inh 31 | ABHD4 confirm inactive
O=C(Nc1ccc(Cl)cc1)N1CCN(c2ccccc2)CC1	none
Cc1nc(C)c(-c2csc(Nc3ccc(O)c(C(=O)O)c3)n2)s1	ABHD4 inh 45 (no result: PAD4 FP inh) | ABHD4 confirm 31
CCN=c1scc(C)n1/N=C/c1cc(Br)c(O)c(Br)c1	ABHD4 inh 55 | ABHD4 confirm 66
NC(Cc1ccc(Cl)cc1)c1csc(Nc2ccc(C(F)(F)F)cn2)n1 (centres undefined)	ABHD4 inh 32 (no result: HTRA1 inhibitor, PAD4 FP inh) | ABHD4 confirm 30
COc1ccc(C(=O)/C=C(\Nc2ccc(F)cc2)c2ccc(OC)cc2OC)c(OC)c1	none (no result: HTRA1 inhibitor, PAD4 FP inh, TCR CD3 inh)
O=[N+]([O-])c1ccccc1C(=Nc1ccccc1)c1c(O)cc(O)cc1O	ABHD4 inh 30 (no result: PAD4 FP inh) | ABHD4 confirm inactive
O=C(Nc1ccc(F)cc1F)c1cc(-c2ccc(Cl)cc2)nc2ccccc12	none (no result: HTRA1 inhibitor, PAD4 FP inh, TCR CD3 inh)
NC(=O)c1ccsc1NC(=O)c1ccc([N+](=O)[O-])o1	ABHD4 inh 50 | ABHD4 confirm 56
COc1cc(N(C(C)=O)c2ccc(O)c(C(=O)O)c2)c2ncccc2c1	ABHD4 inh 31 (no result: PAD4 FP inh) | ABHD4 confirm 47
Cc1ccccc1S(=O)(=O)NNC(=O)C(=O)NNc1ccccn1	ABHD4 inh 35 | ABHD4 confirm 33
Cc1ccc(S(=O)(=O)N(C)CC(=O)N2CCN(C(=O)c3ccco3)CC2)cc1	none
CCOC(=O)C1=C(C)N=c2s/c(=C\c3ccc(O)c([N+](=O)[O-])c3)c(=O)n2C1c1ccccc1OC (centres undefined)	ABHD4 inh 37 | ABHD4 confirm 63
CN(CC(=O)Nc1cccc(F)c1)C(=O)CCSc1ccc(F)cc1	none
COc1ccc(CN2CCC(CNC(=O)NC(C)C)CC2)cc1	none (no result: HTRA1 inhibitor, PAD4 FP inh, TCR CD3 inh)
Cc1cc(-c2nc3cccnc3s2)ccc1NS(=O)(=O)c1cccs1	ABHD4 inh 46 | ABHD4 confirm inactive
Nc1ccc(O)cc1C(=O)OCC(=O)C12CC3CC(CC(C3)C1)C2	ABHD4 inh 52 | ABHD4 confirm 35
CCOC(=O)C1=CCN(S(=O)(=O)c2ccc(Br)cc2)C1c1cccc(Br)c1 (centres undefined)	none (no result: HTRA1 inhibitor, PAD4 FP inh)
O=C(CSc1nc2ccccc2[nH]1)NN=Cc1ccccc1C(=O)O	none (no result: HTRA1 inhibitor, PAD4 FP inh, TCR CD3 inh)
COc1ccc(Cl)cc1-c1n[nH]c(=S)n1C1CCCCC1	none
CCN(CC)c1cc(Cl)c2nonc2c1N	none
Oc1ccc(C=Nc2cccc3ccccc23)c(O)c1	ABHD4 inh 30 | ABHD4 confirm inactive
CNC(=O)COC(=O)c1ccc(NC(=O)CC#N)cc1	none
CC(=O)Nc1cc(NC(C)=O)cc(C(=O)OCC(=O)c2ccc3c(c2)NC(=O)CO3)c1	ABHD4 inh 46 | ABHD4 confirm inactive
CCOC(=O)C1=C(SCC)c2cc3c(n2C1=O)CCCC3	ABHD4 inh 36 | ABHD4 confirm 75
C[C@H](O)[C@@H]1CN2CCc3ccc(N4CCOCC4)cc3[C@@H]2C[C@@H]1N(C)CC1CCCCC1	none (no result: HTRA1 inhibitor, PAD4 FP inh, TCR CD3 inh)
CCOC(=O)[C@]12CCCCC/C=C\1N(Cc1ccc(OC)cc1)C(=O)[C@H]2CC(=O)NCC1CCCCC1	none (no result: HTRA1 inhibitor, PAD4 FP inh, TCR CD3 inh)
COc1cc(N)c2ncccc2c1Br	ABHD4 inh 62 (no result: PAD4 FP inh) | ABHD4 confirm inactive
O=C(CCc1ccccc1-c1ccccc1CCNC(=O)COCc1ccccc1)NCc1ccccc1	none (no result: HTRA1 inhibitor, PAD4 FP inh, TCR CD3 inh)
O=C(O)/C=C/c1cccc(NC(=O)Nc2ccc([N+](=O)[O-])cc2)c1	ABHD4 inh 30 | ABHD4 confirm inactive
O=C(O)CCCN1C(=O)/C(=C/C=C/c2ccco2)SC1=S	ABHD4 inh 43, PRMT1 inh 42 | ABHD4 confirm inactive
C[C@H]1[C@@H](OC(=O)Nc2ccc(C(F)(F)F)cc2)CC[C@@]23CCCN2C(=O)CCC[C@@H]13	none (no result: HTRA1 inhibitor, PAD4 FP inh, TCR CD3 inh)
CN(C)CCNc1ncnc2c1ncn2[C@H]1CN(Cc2ccc3c(c2)OCO3)C[C@@H](CO)O1	ABHD4 inh 34 (no result: HTRA1 inhibitor, PAD4 FP inh) | ABHD4 confirm inactive
CCOc1ccc(N2C(=O)CNC2=S)cc1	none
Cc1ccc(-n2c(Cc3cccs3)nnc2SCc2ccc(C#N)cc2)cc1	none (no result: HTRA1 inhibitor, PAD4 FP inh, TCR CD3 inh)
COc1ccccc1CNc1nc(NCCOc2ccccc2Cl)c2sccc2n1	ABHD4 inh 31 (no result: HTRA1 inhibitor, PAD4 FP inh) | ABHD4 confirm 69
O=C(Nc1ccc([N+](=O)[O-])cc1)C(=O)Nc1cccc(C(=O)O)c1	ABHD4 inh 30 | ABHD4 confirm inactive
O=C(C(=O)N1CCC(CNC(=O)c2sc3ccccc3c2Cl)CC1)c1cccs1	none (no result: HTRA1 inhibitor, PAD4 FP inh)
COC(=O)[C@]12C[C@H](CC(=O)NCCCCc3ccccc3)C(=O)N(Cc3ccccc3)C1=C[C@H](COCc1ccccc1)O[C@@H]2C	none (no result: HTRA1 inhibitor, PAD4 FP inh, TCR CD3 inh)
c1ccc(CSc2nc3ccccc3[nH]2)cc1	none
COc1cccc(NC(=O)C2CCN(S(=O)(=O)c3ccc4[nH]c(=O)oc4c3)CC2)c1	ABHD4 inh 42 | ABHD4 confirm 43
